According to ChEMBL document CHEMBL1125117, “Substituted 1,3-dihydro-2H-pyrrolo[2,3-b]pyridin-2-ones as potential antiinflammatory agents” (1990):

How the values were obtained:
Rattus norvegicus [1] = experiment: In vivo inhibitory activity against cells in reverse passive Arthus reaction (RPAR) assay at dose 25 mg/kg in the pleural cavity of rats.; type: functional
Summary of the method: (§1)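 Male rats, five per group, dosed orally 1 h before iv BSA antigen (5 mg). Rabbit anti-BSA IgG (0.5 mg) given intrapleurally 30 min later. At 4 h, pleural exudate volume was measured and neutrophils counted (Coulter) after saline-EDTA lavage. Reported as % reduction in cells and fluid relative to control.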

Rattus norvegicus [2] = experiment: In vivo inhibitory activity against fluid in reverse passive Arthus reaction (RPAR) assay at dose 25 mg/kg in the pleural cavity of rats.; type: functional; summary of the method: as §1
[3] = molecular target: T1, Polyunsaturated fatty acid 5-lipoxygenase (Homo sapiens) (UniProt P09917); experiment: In vitro inhibitory activity against 5-lipoxygenase in human polymorphonuclear (PMN) cells; details: concentration not given here
T1 sequence (whole entry): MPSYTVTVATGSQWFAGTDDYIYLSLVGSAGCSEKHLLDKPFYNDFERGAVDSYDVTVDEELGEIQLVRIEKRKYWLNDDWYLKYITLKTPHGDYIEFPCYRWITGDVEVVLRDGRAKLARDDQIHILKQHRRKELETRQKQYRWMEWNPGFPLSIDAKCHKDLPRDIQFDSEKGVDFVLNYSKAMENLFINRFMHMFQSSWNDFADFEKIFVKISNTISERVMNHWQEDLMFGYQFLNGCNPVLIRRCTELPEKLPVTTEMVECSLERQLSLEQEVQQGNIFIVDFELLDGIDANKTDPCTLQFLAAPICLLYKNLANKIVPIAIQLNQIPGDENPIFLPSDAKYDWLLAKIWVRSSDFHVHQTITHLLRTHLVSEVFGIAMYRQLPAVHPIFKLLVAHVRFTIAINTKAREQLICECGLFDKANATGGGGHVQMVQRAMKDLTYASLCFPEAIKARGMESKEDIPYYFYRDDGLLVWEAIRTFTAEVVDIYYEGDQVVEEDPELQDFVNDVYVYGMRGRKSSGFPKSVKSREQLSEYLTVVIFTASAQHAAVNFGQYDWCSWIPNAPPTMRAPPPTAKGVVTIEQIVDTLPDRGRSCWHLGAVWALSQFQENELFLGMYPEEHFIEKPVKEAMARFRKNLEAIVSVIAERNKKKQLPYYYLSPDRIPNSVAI
Summary of the method: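 Human PMN neutrophils (2×10^7 cells/mL) in HEPES buffer with 1 mM CaCl2, preincubated 4 min with test compound in DMSO vehicle. Then stimulated with [14C]arachidonic acid plus calcium ionophore A23187 for 5 min and stopped with methanol. 5-HETE was quantitated by HPLC. Reported as % inhibition versus vehicle, tested at 15 μM.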

Rattus norvegicus [4] = experiment: In vivo effect on prostaglandin and leukotriene mediated production in rat pleural cavity was assessed by the inhibition of LTE4 in 5-lipoxygenase/ cyclooxygenase at dose 25 mg/kg; type: functional
Summary of the method: (§2)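 Rat reversed passive Arthus pleurisy, oral dosing 1 h before challenge. BSA given iv (5 mg), then rabbit anti-BSA IgG intrapleurally 30 min later. At 4 h, exudate was collected into indomethacin/NDGA and its volume recorded. Neutrophils were counted by Coulter counter. TXB2 and LTE4 in ethanol-extracted supernatant were measured by RIA with tritiated recovery spikes. Reported as % inhibition versus control.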

Rattus norvegicus [5] = experiment: In vivo effect on prostaglandin and leukotriene mediated production in rat pleural cavity was assessed by the inhibition of cell influx in 5-lipoxygenase/ cyclooxygenase at dose 25 mg/kg; type: functional; summary of the method: as §2
Rattus norvegicus [6] = experiment: In vivo effect on prostaglandin and leukotriene mediated production in rat pleural cavity was assessed by the inhibition of fluid volume in 5-lipoxygenase/ cyclooxygenase at dose 25 mg/kg; type: functional; details: for inhibition in vivo at 25 mg/kg: Rattus norvegicus, Pleural cavity; summary of the method: as §2
Rattus norvegicus [7] = experiment: In vivo antiinflammatory activity against edema formation in the noninjected(secondary) paw of the rat (before edema stimulation) at dose 25 mg/kg; type: functional
Summary of the method: (§3)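 Adjuvant arthritis in rats, prophylactic regimen. Oral dosing began 1 h before challenge and continued for 21 consecutive days. Heat-killed M. tuberculosis in paraffin oil (6 mg/mL), 0.1 mL injected into the left hind paw, with methylcellulose-treated controls. Both hind paw volumes measured by plethysmograph on day 21. Reported as % change relative to control.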

Rattus norvegicus [8] = experiment: In vivo antiinflammatory activity against edema formation in the injected(primary) paw of the rat(before edema stimulation) at dose 25 mg/kg; type: functional; summary of the method: as §3
[9] = molecular target: Cyclooxygenase (Homo sapiens) (UniProt P35354+P23219); experiment: In vitro inhibitory activity against Prostaglandin G/H synthase in human platelets; set-up: concentration or dose not given beside the values; details: concentration not given here
Summary of the method: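 Human platelets (2×10^5/mL) in HEPES buffer with 0.5 mM EGTA and 1.5 mM CaCl2, incubated 4 min with compound in DMSO vehicle. Then given [14C]arachidonic acid and A23187 ionophore for 5 min and stopped with methanol. HHT was measured by reverse-phase HPLC. Reported as % inhibition of HHT versus vehicle, at 15 μM.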

Rattus norvegicus [10] = experiment: In vivo effect on prostaglandin and leukotriene mediated production in rat pleural cavity was assessed by the inhibition of TxB2 in 5-lipoxygenase/ cyclooxygenase at dose 25 mg/kg
Rattus norvegicus [11] = experiment: In vivo effect on prostaglandin and leukotriene mediated production in rat pleural cavity was assessed by the inhibition of TXB2 in 5-lipoxygenase/ cyclooxygenase at dose 25 mg/kg; type: functional; summary of the method: as §2

Compound	inhibition in vivo at 25 mg/kg (Rattus norvegicus [1])	inhibition in vivo at 25 mg/kg (Rattus norvegicus [2])	inhibition [3]	further results
CC1(C)C(=O)N(c2ccccc2Cl)c2ncccc21	14%	3%	0%	
CSc1ccc(N2C(=O)C(C)(C)c3cccnc32)cc1	29%	37%	23%	
CC(C)N1C(=O)C(C)(C)c2cccnc21	34%	14%	6%	
CCC1(C)C(=O)N(c2ccccc2)c2ncccc21 (stereo not drawn)	36%	12%	13%	
CC1(C)C(=O)N(c2ccc(Cl)cc2)c2ncc(Br)cc21	29%	0%	34%	
CC1(C)C(=O)N(c2cccc(C(F)(F)F)c2)c2ncccc21	35%	10%	34%	
C[S+]([O-])c1ccc(N2C(=O)C(C)(C)c3cccnc32)cc1 (stereo not drawn)	39%	0%	11%	
Cc1c(Cl)cccc1N1C(=O)C(C)(C)c2cccnc21	14%	0%	7%	
CCC1(CC)C(=O)N(c2ccccc2)c2ncccc21	13%	0%	12%	
CC1(C)C(=O)N(c2cccc(Cl)c2)c2ncccc21	51%	49%	3%	inhibition in vivo at 25 mg/kg (Rattus norvegicus [4]): 59%; inhibition in vivo at 25 mg/kg (Rattus norvegicus [5]): 51%; inhibition in vivo at 25 mg/kg (Rattus norvegicus [6]): 49%; inhibition in vivo at 25 mg/kg (Rattus norvegicus [7]): 31%; inhibition in vivo at 25 mg/kg (Rattus norvegicus [8]): 0%; inhibition [9]: 0%; TxB2 inhibition (Rattus norvegicus [10]): 62%
COc1ccc(N2C(=O)C(C)(C)c3cccnc32)cc1	63%	42%	11%	inhibition in vivo at 25 mg/kg (Rattus norvegicus [11]): 34%; inhibition in vivo at 25 mg/kg (Rattus norvegicus [5]): 63%; inhibition in vivo at 25 mg/kg (Rattus norvegicus [7]): 0%; inhibition in vivo at 25 mg/kg (Rattus norvegicus [8]): 0%
CC1(C)C(=O)N(c2ccc(Cl)cc2)c2ccccc21	0%	0%		
CC1(C)C(=O)N(c2cc(Cl)cc(Cl)c2)c2ncccc21	49%	33%		
CC1(C)C(=O)N(c2ccc(F)cc2F)c2ncccc21	61%	19%	7%	
CN1C(=O)C(C)(C)c2cccnc21	69%	53%		inhibition in vivo at 25 mg/kg (Rattus norvegicus [11]): 17%; inhibition in vivo at 25 mg/kg (Rattus norvegicus [5]): 69%; Inhibition (Rattus norvegicus [6]; 25 mg/kg): 53%; inhibition in vivo at 25 mg/kg (Rattus norvegicus [6]): 53%
CCCCC1(C)C(=O)N(c2ccccc2)c2ncccc21 (stereo not drawn)	21%	5%	13%	

Compound	inhibition in vivo at 25 mg/kg (Rattus norvegicus [1])	inhibition in vivo at 25 mg/kg (Rattus norvegicus [2])	inhibition [3]	further results
COCCSC1(C)C(=O)N(c2ccccc2)c2ncccc21 (stereo not drawn)	26%	23%	0%	
CC1(C)C(=O)N(c2ccc(Cl)cc2Cl)c2ncccc21	16%	8%	20%	
CC1(C)C(=O)N(c2ccc(Br)cc2)c2ncccc21	46%	55%	11%	
CC1(Cc2ccccc2)C(=O)N(c2ccccc2)c2ncccc21 (stereo not drawn)	9%	0%	17%	
CC(C)c1ccc(N2C(=O)C(C)(C)c3cccnc32)cc1	29%	6%	0%	
CC1(C)C(=S)N(c2ccc(Cl)cc2)c2ncccc21	41%	42%	17%	
CC1(C)C(=O)N(c2ccc(S(C)(=O)=O)cc2)c2ncccc21	42%	0%	13%	
CC1(C)C(=O)N(Cc2ccc(Cl)cc2)c2ncccc21	6%	0%	26%	
CC1C(=O)N(c2ccccc2)c2ncccc21 (stereo not drawn)	29%	18%	0%	
CC1(F)C(=O)N(c2ccccc2)c2ncccc21 (stereo not drawn)	50%	35%	0%	
CC1(Sc2ccccc2)C(=O)N(c2ccccc2)c2ncccc21 (stereo not drawn)	0%	0%		
CC1(C)C(=O)N(c2ccc(Cl)c(Cl)c2)c2ncccc21	26%	25%	0%	inhibition in vivo at 25 mg/kg (Rattus norvegicus [4]): 46%; inhibition in vivo at 25 mg/kg (Rattus norvegicus [5]): 26%; inhibition in vivo at 25 mg/kg (Rattus norvegicus [6]): 25%; inhibition [9]: 0%; TxB2 inhibition (Rattus norvegicus [10]): 44%
CSC1(C)C(=O)N(c2ccccc2)c2ncccc21 (stereo not drawn)	34%	53%	21%	
CC1(C)C(=O)N(Cc2ccccc2)c2ncccc21	12%	12%	2%	
CC1(C)C(=O)Nc2ncccc21	46%	38%		
